One block for each compound: values may come before it. The source made the active and inactive calls. The rule behind the calls is not given here.
Columns and labels:
[1] = Stability of the compound in pH 7.4 PBS at 100 uM incubated under dark condition for >0.5 hrs; format: physicochemical; details: buffer, pH 7.4, 0.5 h
[2] = molecular target: T1, ATP-binding cassette sub-family C member 4 (Homo sapiens, UniProt O15439); test: Inhibition of MRP4 in 7 mW/cm'2 irradiated human M14 cells assessed as reduction in ATPase activity at 5 uM measured after 20 mins in presence of doxorubicin by immunoblotting
T1 sequence (O15439 whole entry): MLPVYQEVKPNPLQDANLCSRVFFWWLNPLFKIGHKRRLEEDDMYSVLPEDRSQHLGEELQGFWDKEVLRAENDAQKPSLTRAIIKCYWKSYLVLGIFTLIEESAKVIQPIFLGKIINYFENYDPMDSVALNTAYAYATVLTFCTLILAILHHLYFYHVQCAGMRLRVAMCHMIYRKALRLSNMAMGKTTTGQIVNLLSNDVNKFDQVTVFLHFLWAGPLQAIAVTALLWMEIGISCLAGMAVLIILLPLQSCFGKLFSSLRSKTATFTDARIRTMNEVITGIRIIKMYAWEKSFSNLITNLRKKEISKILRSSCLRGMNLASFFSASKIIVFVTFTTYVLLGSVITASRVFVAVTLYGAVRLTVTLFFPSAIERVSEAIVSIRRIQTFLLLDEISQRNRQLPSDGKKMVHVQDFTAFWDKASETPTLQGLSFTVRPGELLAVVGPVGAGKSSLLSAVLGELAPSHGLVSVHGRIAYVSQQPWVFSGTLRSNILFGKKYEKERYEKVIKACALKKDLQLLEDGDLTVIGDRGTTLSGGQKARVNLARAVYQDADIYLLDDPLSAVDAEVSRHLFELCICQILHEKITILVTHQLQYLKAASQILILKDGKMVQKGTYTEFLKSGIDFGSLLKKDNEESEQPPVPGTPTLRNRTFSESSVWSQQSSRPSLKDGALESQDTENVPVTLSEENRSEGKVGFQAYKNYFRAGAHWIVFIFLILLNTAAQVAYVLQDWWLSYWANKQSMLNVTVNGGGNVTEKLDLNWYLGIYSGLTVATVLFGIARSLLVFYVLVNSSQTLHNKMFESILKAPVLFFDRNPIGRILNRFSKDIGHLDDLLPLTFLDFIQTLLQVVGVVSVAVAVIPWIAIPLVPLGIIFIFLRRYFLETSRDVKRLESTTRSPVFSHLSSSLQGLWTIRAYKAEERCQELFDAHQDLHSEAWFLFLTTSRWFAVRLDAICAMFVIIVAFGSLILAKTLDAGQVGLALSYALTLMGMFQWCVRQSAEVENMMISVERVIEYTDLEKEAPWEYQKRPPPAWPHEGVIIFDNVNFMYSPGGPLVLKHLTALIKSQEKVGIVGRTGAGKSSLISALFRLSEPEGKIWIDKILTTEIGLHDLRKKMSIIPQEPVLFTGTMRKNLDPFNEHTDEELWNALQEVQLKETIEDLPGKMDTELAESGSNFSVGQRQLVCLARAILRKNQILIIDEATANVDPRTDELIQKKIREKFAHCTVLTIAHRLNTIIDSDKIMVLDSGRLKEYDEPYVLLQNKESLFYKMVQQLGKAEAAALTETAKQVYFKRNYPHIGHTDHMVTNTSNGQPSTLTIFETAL
Method in brief: (§1)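 M14 melanoma cells held 20 min at room temperature in PBS under 400 nm light (7 mW/cm2) with 5 μM compound, alone or with equimolar doxorubicin. Transporter ATPase activity then measured; n = 3.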

H9c2 = test: Dark toxicity against rat H9c2 cells at 5 uM measured after 20 mins co-incubated with doxorubicin by spectrophotometric method; format: cell-based; details: h9c2, 20 min
Method in brief: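 Cells (M14 melanoma, human fibroblasts or rat H9c2 cardiomyocytes) kept 20 min at room temperature in PBS in the dark, with 5 μM compound, given alone or with equimolar 5 μM doxorubicin. Cytotoxicity read as extracellular LDH release. Triplicate measurements, n = 3.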

[3] = molecular target: T2, Broad substrate specificity ATP-binding cassette transporter ABCG2 (Homo sapiens, UniProt Q9UNQ0); test: Inhibition of BCRP in 7 mW/cm'2 irradiated human M14 cells assessed as reduction in ATPase activity at 5 uM measured after 20 mins in presence of doxorubicin by immunoblotting; method in brief: as §1
T2 sequence (Q9UNQ0 whole entry): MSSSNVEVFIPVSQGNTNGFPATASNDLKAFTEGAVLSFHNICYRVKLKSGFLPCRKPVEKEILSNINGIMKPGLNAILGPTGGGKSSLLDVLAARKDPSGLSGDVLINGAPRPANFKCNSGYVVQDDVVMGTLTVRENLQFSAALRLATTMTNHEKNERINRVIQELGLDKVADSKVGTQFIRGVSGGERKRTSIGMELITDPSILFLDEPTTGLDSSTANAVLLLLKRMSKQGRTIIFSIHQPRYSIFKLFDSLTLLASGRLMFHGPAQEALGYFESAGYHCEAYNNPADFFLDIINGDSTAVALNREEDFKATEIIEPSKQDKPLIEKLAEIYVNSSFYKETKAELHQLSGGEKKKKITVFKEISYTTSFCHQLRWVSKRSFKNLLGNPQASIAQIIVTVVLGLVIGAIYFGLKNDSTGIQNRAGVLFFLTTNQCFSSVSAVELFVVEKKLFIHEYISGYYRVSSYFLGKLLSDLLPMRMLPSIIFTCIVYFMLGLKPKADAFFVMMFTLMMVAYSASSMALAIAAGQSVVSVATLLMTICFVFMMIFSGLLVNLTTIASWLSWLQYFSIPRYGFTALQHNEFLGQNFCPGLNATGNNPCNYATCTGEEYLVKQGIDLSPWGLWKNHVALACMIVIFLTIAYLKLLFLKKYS

Homo sapiens [4] = species on record: Homo sapiens; test: Inhibition of Pgp in 7 mW/cm'2 irradiated human M14 cells assessed as nitration of tyrosine in pgp at 5 uM measured after 20 mins in presence of doxorubicin by immunoblotting
Method in brief: (§2)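 M14 melanoma cells held 20 min at room temperature in PBS under 400 nm light (7 mW/cm2) with 5 μM compound, alone or with equimolar doxorubicin. Nitrated ABC transporters (Pgp, MRP1, MRP4, BCRP) detected by immunoblot.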

[5] = molecular target: T3, Multidrug resistance-associated protein 1 (Homo sapiens, UniProt P33527); test: Inhibition of MRP1 in 7 mW/cm'2 irradiated human M14 cells assessed as reduction in ATPase activity at 5 uM measured after 20 mins in presence of doxorubicin by immunoblotting; method in brief: as §1
Homo sapiens [6] = species on record: Homo sapiens; test: Inhibition of Pgp in 7 mW/cm'2 irradiated human M14 cells assessed as reduction in ATPase activity at 5 uM measured after 20 mins in presence of doxorubicin by immunoblotting; method in brief: as §1
[7] = molecular target: T3, Multidrug resistance-associated protein 1; test: Inhibition of MRP1 in 7 mW/cm'2 irradiated human M14 cells assessed as nitration of tyrosine in MRP1 at 5 uM measured after 20 mins in presence of doxorubicin by immunoblotting; method in brief: as §2

T3 sequence (P33527 whole entry): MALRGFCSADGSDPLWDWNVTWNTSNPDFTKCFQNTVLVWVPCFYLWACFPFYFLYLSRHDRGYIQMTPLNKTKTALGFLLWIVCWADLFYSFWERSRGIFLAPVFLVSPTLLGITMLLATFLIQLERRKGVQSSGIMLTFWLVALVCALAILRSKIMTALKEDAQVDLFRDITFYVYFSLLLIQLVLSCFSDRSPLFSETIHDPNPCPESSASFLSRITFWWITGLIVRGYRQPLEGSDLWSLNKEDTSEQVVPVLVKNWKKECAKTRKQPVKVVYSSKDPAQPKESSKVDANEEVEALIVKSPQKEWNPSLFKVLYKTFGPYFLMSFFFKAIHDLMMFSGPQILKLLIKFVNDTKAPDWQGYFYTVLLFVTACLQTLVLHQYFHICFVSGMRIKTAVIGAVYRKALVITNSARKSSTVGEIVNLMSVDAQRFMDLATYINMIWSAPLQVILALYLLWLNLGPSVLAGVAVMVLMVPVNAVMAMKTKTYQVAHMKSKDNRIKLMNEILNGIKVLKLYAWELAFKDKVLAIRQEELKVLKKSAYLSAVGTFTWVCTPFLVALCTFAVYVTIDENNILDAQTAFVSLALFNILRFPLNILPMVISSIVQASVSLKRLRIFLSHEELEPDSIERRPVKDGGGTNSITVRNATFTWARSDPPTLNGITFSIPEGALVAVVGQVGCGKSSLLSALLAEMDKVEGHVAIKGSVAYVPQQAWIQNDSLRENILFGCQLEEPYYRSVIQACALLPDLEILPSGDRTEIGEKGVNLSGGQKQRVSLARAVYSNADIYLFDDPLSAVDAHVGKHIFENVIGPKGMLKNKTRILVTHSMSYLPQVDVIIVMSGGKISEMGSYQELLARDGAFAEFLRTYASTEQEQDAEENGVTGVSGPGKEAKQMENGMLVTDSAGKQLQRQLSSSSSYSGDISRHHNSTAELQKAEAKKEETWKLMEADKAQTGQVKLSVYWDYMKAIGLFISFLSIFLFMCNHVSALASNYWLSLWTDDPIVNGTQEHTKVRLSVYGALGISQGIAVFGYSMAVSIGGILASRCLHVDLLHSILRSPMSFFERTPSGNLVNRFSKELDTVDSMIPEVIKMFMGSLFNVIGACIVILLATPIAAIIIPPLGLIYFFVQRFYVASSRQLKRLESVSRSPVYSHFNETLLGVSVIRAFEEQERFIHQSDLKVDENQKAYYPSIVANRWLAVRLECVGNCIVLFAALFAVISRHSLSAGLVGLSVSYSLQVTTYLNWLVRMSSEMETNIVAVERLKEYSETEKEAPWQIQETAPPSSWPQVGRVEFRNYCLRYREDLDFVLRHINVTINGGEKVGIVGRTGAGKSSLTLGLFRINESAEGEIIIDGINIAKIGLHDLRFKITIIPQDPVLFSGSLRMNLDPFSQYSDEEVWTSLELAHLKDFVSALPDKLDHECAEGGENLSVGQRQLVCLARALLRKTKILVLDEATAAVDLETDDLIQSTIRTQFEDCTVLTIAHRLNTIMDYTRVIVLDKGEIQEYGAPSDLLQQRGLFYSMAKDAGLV

Stability [1]: Stable
Structure (SMILES): COc1cccc2c1C(=O)c1c(O)c3c(c(O)c1C2=O)C[C@@](O)(C(=O)COC(=O)c1ccc(C(=O)NCCCNc2ccc([N+](=O)[O-])c(C(F)(F)F)c2)cc1)C[C@@H]3O[C@H]1C[C@H](N)[C@H](O)[C@H](C)O1.Cl

Structure (SMILES): NCCCNc1ccc([N+](=O)[O-])c(C(F)(F)F)c1
inhibition (INH) [2]: Active
Activity (H9c2): Non-Toxic
inhibition (INH) [3]: Active
inhibition (Homo sapiens [4]): Active
inhibition (INH) [5]: Active
inhibition (Homo sapiens [6]): Active
inhibition (INH) [7]: Active

Reference: ChEMBL document CHEMBL4000256, “Light-Regulated NO Release as a Novel Strategy To Overcome Doxorubicin Multidrug Resistance” (ACS Med Chem Lett, 2017)
